*1 amine or outer side, *2 acyl side, *3 side chain or, on linkers, in order; H or OH if unused. Where a SMILES comes first, the peptide text is derived from it. [ ]: non-standard residue; d: D form. The star is where a group is joined. X1 = CN(CCCC[C@H](N[*:1])C(=O)[*:2])CCCCN(O)C(=O)/C=C/C(=O)O; Biotin = O=C1N[C@H]2[C@H](CS[C@H]2CCCCC(=O)*)N1; Bpa = N[C@@H](Cc1ccc(C(=O)c2ccccc2)cc1)C(=O)O; PEG4 = NCCOCCOCCOCCOCCC(=O)O
Key:
JHDM1A [1] = target: T1, JHDM1A (Homo sapiens, UniProt Q9Y2K7); experiment: Fluorescence polarization; assay type: binding
T1 sequence (Q9Y2K7 1-1162): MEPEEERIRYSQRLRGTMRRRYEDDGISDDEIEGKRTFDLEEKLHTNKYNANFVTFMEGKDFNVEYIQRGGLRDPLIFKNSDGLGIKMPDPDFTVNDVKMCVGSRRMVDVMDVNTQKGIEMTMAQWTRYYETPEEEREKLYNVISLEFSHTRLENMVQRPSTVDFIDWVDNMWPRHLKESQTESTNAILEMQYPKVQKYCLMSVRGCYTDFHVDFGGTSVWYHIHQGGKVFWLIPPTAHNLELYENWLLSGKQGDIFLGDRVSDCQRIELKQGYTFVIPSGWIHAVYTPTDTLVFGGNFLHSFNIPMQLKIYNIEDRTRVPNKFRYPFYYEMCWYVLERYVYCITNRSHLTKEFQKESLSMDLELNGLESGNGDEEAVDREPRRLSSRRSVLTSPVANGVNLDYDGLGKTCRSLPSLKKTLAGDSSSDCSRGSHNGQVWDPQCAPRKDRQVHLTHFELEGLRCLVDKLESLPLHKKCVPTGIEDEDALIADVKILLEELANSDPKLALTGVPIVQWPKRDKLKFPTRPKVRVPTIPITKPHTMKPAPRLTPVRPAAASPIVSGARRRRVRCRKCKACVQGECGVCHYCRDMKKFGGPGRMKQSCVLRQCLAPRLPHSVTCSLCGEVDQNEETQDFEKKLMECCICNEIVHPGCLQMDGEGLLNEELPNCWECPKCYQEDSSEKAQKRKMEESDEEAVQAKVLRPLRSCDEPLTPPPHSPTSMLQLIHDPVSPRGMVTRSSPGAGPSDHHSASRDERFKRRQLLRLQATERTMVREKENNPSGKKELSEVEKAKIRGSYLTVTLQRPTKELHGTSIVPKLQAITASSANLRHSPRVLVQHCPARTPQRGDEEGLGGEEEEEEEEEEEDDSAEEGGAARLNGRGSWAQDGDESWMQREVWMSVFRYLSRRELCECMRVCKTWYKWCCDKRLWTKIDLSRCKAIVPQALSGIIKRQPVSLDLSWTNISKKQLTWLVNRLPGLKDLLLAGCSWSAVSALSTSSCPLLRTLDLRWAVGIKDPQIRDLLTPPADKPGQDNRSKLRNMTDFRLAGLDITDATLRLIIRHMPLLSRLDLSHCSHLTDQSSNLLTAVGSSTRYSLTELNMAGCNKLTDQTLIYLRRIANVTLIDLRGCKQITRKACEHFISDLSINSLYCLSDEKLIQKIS

JHDM1A [2] = target: T1, JHDM1A; experiment: Affinity pulldown of purified JHDM1A in the presence of HeLa histone proteins; assay type: binding; conditions: in the absence of UV irradiation
Procedure, shortened: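 Acid-extracted HeLa histones were prepared by Triton lysis, then 0.2 N HCl overnight at 4 °C, then lyophilisation. Biotinylated peptide probe (20 μM) was loaded onto streptavidin magnetic beads for 30 min at 4 °C. Recombinant JHDM1A (5 μM) and equal amounts of histones were then added in 25 mM Tris, 100 mM NaCl, 5 μM NiCl2, pH 7.5, for 4 h at 4 °C. The 350 nm, 20 min UV step was omitted. Beads were washed in HEPES/1 M NaCl/1% Triton, then water.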

JMJD1C/KDM3C = JMJD1C/KDM3C (Homo sapiens, UniProt Q15652); experiment: Affinity pulldown from HeLa nuclear lysate, spectral count of JMJD1C/KDM3C; assay type: binding; conditions: HeLa nuclear extract
Sequence of JMJD1C/KDM3C (Q15652 whole entry): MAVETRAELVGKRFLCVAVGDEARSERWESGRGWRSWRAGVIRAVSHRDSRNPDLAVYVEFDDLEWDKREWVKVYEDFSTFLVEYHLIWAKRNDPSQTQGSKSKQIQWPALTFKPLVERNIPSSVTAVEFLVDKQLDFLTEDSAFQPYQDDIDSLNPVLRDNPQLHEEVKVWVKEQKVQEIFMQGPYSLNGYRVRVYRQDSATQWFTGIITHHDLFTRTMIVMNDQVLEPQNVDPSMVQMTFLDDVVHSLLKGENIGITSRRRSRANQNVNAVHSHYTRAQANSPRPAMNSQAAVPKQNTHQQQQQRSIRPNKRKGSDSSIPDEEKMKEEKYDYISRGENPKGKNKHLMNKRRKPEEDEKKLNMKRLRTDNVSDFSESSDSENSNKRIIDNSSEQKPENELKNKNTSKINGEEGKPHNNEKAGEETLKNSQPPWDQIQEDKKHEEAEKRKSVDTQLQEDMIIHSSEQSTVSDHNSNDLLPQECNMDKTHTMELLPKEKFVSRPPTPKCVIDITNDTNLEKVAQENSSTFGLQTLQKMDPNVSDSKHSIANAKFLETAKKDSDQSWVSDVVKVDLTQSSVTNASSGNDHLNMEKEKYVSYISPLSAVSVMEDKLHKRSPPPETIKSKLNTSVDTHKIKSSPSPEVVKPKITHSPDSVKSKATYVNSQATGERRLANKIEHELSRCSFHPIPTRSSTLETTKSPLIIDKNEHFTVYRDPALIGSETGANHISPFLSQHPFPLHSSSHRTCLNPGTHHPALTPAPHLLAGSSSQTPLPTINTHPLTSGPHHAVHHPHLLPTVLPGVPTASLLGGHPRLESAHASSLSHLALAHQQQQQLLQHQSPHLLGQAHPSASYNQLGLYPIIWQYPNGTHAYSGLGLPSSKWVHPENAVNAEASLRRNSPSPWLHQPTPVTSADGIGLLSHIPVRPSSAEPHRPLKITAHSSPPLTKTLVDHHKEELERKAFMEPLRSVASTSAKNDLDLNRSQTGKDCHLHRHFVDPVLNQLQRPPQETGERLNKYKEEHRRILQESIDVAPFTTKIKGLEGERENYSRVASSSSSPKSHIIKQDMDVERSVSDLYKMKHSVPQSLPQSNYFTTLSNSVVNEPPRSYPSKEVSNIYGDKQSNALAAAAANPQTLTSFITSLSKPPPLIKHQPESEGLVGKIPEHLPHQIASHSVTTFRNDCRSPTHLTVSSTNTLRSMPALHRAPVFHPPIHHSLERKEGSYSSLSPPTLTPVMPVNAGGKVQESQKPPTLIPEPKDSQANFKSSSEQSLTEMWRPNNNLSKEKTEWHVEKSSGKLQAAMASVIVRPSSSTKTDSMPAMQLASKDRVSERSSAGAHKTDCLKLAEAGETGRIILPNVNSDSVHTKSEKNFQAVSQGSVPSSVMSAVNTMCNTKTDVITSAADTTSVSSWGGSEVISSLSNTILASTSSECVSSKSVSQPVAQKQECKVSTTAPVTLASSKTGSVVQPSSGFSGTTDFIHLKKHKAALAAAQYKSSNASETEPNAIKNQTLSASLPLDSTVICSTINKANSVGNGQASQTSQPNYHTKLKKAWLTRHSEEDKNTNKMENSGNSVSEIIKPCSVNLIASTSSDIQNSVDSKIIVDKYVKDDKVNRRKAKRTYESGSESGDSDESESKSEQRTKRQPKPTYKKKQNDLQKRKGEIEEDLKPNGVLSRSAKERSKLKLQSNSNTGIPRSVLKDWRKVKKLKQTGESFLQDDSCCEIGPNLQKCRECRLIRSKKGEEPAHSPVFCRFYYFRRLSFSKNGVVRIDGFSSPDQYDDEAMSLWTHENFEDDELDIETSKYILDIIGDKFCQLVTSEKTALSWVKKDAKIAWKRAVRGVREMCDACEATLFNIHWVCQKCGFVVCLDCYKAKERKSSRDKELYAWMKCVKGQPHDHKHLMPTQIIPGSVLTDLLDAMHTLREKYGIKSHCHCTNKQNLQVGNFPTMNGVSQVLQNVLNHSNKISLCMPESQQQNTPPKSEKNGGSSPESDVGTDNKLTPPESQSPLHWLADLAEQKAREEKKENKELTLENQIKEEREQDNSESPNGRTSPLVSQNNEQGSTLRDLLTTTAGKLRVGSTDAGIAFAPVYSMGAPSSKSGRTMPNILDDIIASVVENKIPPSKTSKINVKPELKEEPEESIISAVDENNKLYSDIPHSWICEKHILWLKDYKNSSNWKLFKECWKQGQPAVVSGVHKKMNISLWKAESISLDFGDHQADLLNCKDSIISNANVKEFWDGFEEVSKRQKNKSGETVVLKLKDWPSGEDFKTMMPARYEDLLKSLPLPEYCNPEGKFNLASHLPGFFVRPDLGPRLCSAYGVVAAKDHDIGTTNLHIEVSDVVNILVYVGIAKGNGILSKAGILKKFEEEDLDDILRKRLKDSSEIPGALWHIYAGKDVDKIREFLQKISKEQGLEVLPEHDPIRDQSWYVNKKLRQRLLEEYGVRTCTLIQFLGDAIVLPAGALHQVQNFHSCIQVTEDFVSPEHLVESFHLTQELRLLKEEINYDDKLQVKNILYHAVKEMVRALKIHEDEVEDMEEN
Procedure, shortened: (§1)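 HeLa cells were grown in DMEM with 10% FCS and 1% penicillin/streptomycin at 37 °C, 5% CO2. Nuclei were prepared by hypotonic swelling and douncing, extracted in 0.4 M NaCl/20% glycerol buffer, and dialysed into 20 mM HEPES, 100 mM KCl, 2 mM MgCl2, pH 7.9. Streptavidin bead pulldowns used 2 mL lysate, and a no-probe control was included. Bead-bound material was washed, reduced with 4 mM DTT, alkylated with 14 mM iodoacetamide, trypsin-digested on the beads overnight at 37 °C, and run on nanoLC-LTQ/Orbitrap. Searches used human UniProt at 1% FDR, with spectral-count quantification.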

JMJD2A/KDM4A [3] = target: T2, JMJD2A/KDM4A (Homo sapiens, UniProt O75164); experiment: Affinity pulldown from HeLa nuclear lysate, spectral count of JMJD2A/KDM4A; assay type: binding; conditions: HeLa nuclear extract, 20 μM probe 6
T2 sequence (O75164 2-1064): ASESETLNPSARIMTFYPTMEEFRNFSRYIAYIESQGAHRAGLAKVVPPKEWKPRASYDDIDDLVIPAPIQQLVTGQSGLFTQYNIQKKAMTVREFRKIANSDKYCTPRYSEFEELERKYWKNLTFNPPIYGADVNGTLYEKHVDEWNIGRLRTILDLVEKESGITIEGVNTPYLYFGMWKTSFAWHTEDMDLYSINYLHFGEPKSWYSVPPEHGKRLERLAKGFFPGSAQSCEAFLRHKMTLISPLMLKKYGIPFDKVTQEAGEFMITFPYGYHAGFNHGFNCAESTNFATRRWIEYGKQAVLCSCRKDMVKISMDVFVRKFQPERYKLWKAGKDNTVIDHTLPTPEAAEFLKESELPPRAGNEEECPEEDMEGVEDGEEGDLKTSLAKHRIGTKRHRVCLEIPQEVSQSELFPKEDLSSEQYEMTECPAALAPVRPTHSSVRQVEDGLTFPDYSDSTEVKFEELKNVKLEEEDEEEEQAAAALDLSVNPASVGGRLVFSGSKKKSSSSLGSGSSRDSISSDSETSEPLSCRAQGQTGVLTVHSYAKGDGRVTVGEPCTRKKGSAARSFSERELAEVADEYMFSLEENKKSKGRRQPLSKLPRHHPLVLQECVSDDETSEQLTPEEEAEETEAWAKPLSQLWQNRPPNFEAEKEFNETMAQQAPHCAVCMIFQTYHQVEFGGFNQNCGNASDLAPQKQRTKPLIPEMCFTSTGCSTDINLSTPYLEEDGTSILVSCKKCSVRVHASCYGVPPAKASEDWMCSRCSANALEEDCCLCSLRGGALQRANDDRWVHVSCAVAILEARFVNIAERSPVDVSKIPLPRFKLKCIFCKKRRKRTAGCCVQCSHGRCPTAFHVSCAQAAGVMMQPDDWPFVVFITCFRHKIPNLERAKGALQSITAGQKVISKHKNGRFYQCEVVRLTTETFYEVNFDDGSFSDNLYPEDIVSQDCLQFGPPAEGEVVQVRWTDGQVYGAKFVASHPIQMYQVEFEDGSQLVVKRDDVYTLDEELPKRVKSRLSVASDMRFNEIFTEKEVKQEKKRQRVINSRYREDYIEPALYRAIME

JMJD2A/KDM4A [4] = experiment: as above; assay type: binding, human; conditions: HeLa nuclear extract, 20 μM probe 6, recombinant KDM4A spiked in at 25 nM
PHF8/KDM7A = PHF8/KDM7A (Homo sapiens, UniProt Q9UPP1); experiment: Affinity pulldown from HeLa nuclear lysate, spectral count of PHF8/KDM7A; assay type: binding; conditions: HeLa nuclear extract
Procedure, shortened: as §1

CHD8 = CHD8 (Homo sapiens, UniProt Q9HCK8); experiment: Affinity pulldown from HeLa nuclear lysate, spectral count of CHD8; assay type: binding; conditions: HeLa nuclear extract
Sequence of CHD8 (Q9HCK8 whole entry): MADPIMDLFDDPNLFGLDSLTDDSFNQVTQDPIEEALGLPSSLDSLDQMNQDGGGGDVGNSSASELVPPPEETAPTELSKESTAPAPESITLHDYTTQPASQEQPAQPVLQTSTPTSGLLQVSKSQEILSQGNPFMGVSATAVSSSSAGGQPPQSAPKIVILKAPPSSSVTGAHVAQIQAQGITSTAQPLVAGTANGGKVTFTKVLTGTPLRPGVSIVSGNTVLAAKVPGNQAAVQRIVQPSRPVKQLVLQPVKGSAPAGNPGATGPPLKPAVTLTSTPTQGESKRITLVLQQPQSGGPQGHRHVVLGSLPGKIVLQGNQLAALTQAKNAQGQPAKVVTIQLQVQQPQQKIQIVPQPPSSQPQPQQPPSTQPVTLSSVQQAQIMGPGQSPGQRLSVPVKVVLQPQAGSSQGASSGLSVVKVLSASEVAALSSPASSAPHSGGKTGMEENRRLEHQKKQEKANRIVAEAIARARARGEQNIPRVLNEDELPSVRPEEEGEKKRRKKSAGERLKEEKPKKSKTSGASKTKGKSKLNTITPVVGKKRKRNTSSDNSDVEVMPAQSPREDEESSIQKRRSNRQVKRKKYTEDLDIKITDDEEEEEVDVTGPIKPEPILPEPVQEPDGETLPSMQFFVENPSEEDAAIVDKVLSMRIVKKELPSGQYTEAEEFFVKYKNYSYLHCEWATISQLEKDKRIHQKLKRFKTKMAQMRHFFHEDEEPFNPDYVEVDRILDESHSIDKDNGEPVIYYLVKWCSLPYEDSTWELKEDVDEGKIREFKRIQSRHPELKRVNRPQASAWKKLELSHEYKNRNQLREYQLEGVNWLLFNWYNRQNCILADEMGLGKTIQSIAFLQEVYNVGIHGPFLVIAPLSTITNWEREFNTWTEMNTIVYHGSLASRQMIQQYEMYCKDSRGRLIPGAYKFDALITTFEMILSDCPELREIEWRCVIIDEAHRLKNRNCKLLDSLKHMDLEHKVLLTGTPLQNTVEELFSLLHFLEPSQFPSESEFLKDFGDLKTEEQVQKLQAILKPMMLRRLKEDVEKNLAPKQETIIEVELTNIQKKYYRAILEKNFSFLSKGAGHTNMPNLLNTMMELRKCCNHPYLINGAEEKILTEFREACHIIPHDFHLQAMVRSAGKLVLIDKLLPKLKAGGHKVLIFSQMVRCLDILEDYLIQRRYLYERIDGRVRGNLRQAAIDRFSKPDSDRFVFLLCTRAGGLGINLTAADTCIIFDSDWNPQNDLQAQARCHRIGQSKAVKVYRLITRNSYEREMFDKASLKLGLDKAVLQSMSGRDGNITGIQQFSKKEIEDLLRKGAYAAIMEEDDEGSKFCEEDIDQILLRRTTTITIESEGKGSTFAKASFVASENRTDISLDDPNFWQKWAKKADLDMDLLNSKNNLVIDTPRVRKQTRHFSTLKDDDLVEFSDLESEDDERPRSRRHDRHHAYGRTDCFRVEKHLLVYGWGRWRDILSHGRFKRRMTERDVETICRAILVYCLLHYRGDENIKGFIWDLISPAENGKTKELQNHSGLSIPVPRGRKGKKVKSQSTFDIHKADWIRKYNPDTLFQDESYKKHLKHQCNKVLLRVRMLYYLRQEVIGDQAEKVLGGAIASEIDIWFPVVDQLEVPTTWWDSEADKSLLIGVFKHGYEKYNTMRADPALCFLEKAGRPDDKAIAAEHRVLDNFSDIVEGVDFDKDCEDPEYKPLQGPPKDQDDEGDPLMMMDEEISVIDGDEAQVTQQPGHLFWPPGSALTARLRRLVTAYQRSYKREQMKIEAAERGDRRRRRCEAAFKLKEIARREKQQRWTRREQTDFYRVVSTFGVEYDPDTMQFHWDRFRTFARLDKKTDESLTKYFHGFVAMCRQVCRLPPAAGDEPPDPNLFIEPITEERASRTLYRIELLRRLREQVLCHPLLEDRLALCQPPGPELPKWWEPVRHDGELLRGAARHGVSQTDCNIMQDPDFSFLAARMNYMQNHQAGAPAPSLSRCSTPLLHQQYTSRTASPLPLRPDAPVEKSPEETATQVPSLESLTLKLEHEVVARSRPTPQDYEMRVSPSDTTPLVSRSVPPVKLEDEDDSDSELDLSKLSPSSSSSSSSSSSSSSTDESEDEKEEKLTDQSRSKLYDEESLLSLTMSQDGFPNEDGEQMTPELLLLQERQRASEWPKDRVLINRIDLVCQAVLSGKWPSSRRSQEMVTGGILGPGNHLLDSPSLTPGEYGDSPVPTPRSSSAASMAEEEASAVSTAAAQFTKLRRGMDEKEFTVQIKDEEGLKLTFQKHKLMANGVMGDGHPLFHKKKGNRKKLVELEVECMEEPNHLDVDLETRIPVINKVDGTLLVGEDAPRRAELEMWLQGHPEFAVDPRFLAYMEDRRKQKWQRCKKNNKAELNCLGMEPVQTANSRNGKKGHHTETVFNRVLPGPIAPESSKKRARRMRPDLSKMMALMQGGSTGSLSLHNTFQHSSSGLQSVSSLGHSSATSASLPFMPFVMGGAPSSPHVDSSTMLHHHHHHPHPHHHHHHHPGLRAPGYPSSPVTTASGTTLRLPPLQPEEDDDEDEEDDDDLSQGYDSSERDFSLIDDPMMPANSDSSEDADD
Procedure, shortened: as §1

CHD7 = CHD7 (Homo sapiens, UniProt Q9P2D1); experiment: Affinity pulldown from HeLa nuclear lysate, spectral count of CHD7; assay type: binding; conditions: HeLa nuclear extract
Procedure, shortened: as §1

HDAC1/2 = experiment: Affinity pulldown from HeLa nuclear lysate, spectral count of HDAC1/2; assay type: binding, human; conditions: HeLa nuclear extract
Procedure, shortened: as §1

[5] = 20 μM probe 6, recombinant KDM4A spiked in at 25 nM

Question: What does the source list for `CC(C)[C@H](NC(=O)CNC(=O)CNC(=O)[C@@H](NC(=O)[C@H](Cc1ccc(C(=O)c2ccccc2)cc1)NC(=O)CCOCCOCCOCCOCCNC(=O)CCCC[C@@H]1SC[C@@H]2NC(=O)N[C@@H]21)[C@@H](C)O)C(=O)N[C@@H](CCCCN(C)CCCCN(O)C(=O)/C=C/C(=O)O)C(=O)N[C@@H](CCCCN)C(=O)N1CCC[C@H]1C(=O)N[C@@H](Cc1c[nH]cn1)C(=O)N[C@@H](CCCNC(=N)N)C(N)=O` [probe 6] ({Biotin-PEG4}-[Bpa]TGGV[X1]KPHR-NH2)?
Answer: fold increased affinity compared to nonfunctionalized native H3K36me2 histone 20mer peptide (JHDM1A [1]): ~2 fold; pulldown of JHDM1A (JHDM1A [2]): complete absence of JHDM1A; spectral count, endogenous (JMJD1C/KDM3C; 20 μM probe 6): 6; spectral count, spiked-in (JMJD1C/KDM3C; [5]): 3; spectral count, endogenous (JMJD2A/KDM4A [3]): 0; spectral count, spiked-in (JMJD2A/KDM4A [4]): 5; spectral count, endogenous (PHF8/KDM7A; 20 μM probe 6): 1; spectral count, spiked-in (PHF8/KDM7A; [5]): 1; spectral count, endogenous (CHD8; 20 μM probe 6): 2; spectral count, spiked-in (CHD8; [5]): 3; spectral count, endogenous (CHD7; 20 μM probe 6): 5; spectral count, spiked-in (CHD7; [5]): 1; spectral count, endogenous (HDAC1/2; 20 μM probe 6): 8; spectral count, spiked-in (HDAC1/2; [5]): 3

From paper PMC4301071 (ACS Chemical Biology, 2014)
